{"source": "ChEMBL document CHEMBL2057168", "about": "“(1aR,5aR)1a,3,5,5a-Tetrahydro-1H-2,3-diaza-cyclopropa[a]pentalene-4-carboxylic acid (MK-1903): a potent GPR109a agonist that lowers free fatty acids in humans” (J Med Chem, 2012)", "key": {"[1]": {"assay": "Cmax in human at titreated po dose administered from day 1 to 4 followed by 200 mg, po QD administered up to day 11 measured on day 11", "type": "ADME, organism-based", "design": "dose 200 mg, route oral", "details": "in vivo", "outline": "(§1)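 Healthy male volunteers took part in a double-blind, randomized, placebo-controlled dose-escalation study, with cohorts of 8 (6 on drug, 2 on placebo). Each subject got an oral dose on day 1, then a 2-day washout, then dosing on days 4–11. The 200 mg qd group was titrated over days 1–4. Venous plasma was sampled predose and 0.5–12 h postdose on days 1, 4 and 11, and predose on days 5–10 for troughs.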"}, "[2]": {"assay": "Cmax in human at 150 mg, po BID administered on day 1 followed by 2-day wash out period after which dosing continued up to day 11 measured on day 11", "type": "ADME, organism-based", "design": "dose 150 mg, route oral", "details": "in vivo", "outline": "as §1"}, "[3]": {"assay": "Cmax in human at 100 mg, po BID administered on day 1 followed by 2-day wash out period after which dosing continued up to day 11 measured on day 4", "type": "ADME, organism-based", "design": "dose 100 mg, route oral", "details": "in vivo", "outline": "(§2)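 Double-blind, placebo-controlled, randomized dose-escalation study in healthy male volunteers, six cohorts of eight (six active, two placebo). Oral dose on day 1, two-day washout, then dosing days 4–11; the 200 mg qd cohort was titrated over days 1–4. Venous blood taken predose and at 0.5–12 h on days 1, 4 and 11; plasma drug measured. τ 12 h (bid), 24 h (qd), 8 h (tid), 6 h (qid).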"}, "[4]": {"assay": "Tmax in human at 175 mg, po QID administered on day 1 followed by 2-days wash out period after which dosing continued up to day 11 measured on day 1", "type": "ADME, organism-based", "details": "in vivo", "outline": "(§3)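 Double-blind, placebo-controlled, randomized multiple oral dose study in healthy male volunteers (cohorts of eight; six active, two placebo). Dose given on day 1, then a two-day washout, then dosing days 4–11; for the QD arm, subjects were titrated over days 1–4. Venous plasma sampled predose and 0.5, 1, 1.5, 2, 4, 6, 8, 10, 12 h postdose on days 1, 4 and 11. Tmax reported as median (min–max).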"}, "[5]": {"assay": "AUC (0 to 12 hrs) in human at 150 mg, po BID administered on day 1 followed by 2-day wash out period after which dosing continued up to day 11 measured on day 4", "type": "ADME, organism-based", "design": "dose 150 mg, time < 12 hr, route oral", "details": "plasma", "outline": "as §2"}, "[6]": {"test_system": "Homo sapiens", "assay": "Antidyslipidemic activity in dyslipidemia patient assessed as change in triglyceride level at 150 mg administered TID during four week study relative to control", "type": "functional"}, "[7]": {"assay": "Tmax in human at 100 mg, po BID administered on day 1 followed by 2-day wash out period after which dosing continued up to day 11 measured on day 1", "type": "ADME, organism-based", "details": "in vivo", "outline": "as §1"}, "[8]": {"assay": "Cmax in human at 100 mg, po BID administered on day 1 followed by 2-day wash out period after which dosing continued up to day 11 measured on day 11", "type": "ADME, organism-based", "design": "dose 100 mg, route oral", "details": "in vivo", "outline": "as §2"}, "[9]": {"test_system": "Homo sapiens", "assay": "Toxicity in human assessed as occurrence of flushing at 5 to 200 mg, po administered as single dose", "type": "organism-based", "details": "in vivo"}, "[10]": {"assay": "Cmax in human at titreated po dose administered from day 1 to 4 followed by 200 mg, po QD administered up to day 11 measured on day 4", "type": "ADME, organism-based", "design": "dose 200 mg, route oral", "details": "in vivo", "outline": "as §1"}, "[11]": {"test_system": "Homo sapiens", "assay": "Toxicity in human assessed as occurrence of flushing at 10 to >10 mg administered as single dose", "type": "organism-based", "details": "in vivo", "outline": "(§4)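 Healthy volunteers scored subject-reported flushing with a flushing symptoms questionnaire after single oral doses and during repeat divided daily dosing.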"}, "[12]": {"test_system": "Homo sapiens", "assay": "Antidyslipidemic activity in human assessed as decrease in free fatty acid level titreated po dose administered from day 1 to 4 followed by 200 mg, po QD administered up to day 11 measured on day 4 and 11", "type": "functional, organism-based", "outline": "(§5)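 Healthy male volunteers in a randomized, double-blind, placebo-controlled multiple-dose study, six active and two placebo subjects per cohort. Oral dosing on day 1, two-day washout, then days 4–11, with titration over days 1–4 for the qd arm.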"}, "[13]": {"test_system": "Mus musculus", "assay": "Dose normalized Cmax in po dosed mouse", "type": "ADME, organism-based", "details": "in vivo"}, "[14]": {"biological_target": "Cytochrome P450 2D6 (Homo sapiens, UniProt P10635)", "sequence (P10635 whole entry)": "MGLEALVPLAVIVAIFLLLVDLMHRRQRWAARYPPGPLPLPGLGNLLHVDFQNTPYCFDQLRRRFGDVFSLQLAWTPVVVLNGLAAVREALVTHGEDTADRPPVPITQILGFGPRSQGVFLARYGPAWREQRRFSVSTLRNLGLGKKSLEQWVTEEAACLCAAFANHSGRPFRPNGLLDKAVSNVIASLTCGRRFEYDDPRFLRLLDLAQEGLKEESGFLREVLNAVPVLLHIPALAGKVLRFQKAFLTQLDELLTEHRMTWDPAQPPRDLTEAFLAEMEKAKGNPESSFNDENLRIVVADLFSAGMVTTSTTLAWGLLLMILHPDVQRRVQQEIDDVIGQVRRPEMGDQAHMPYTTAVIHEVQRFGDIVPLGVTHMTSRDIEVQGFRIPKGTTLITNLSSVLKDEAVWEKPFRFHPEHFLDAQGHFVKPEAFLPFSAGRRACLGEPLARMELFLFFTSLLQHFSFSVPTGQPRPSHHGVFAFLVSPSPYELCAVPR", "assay": "Activity at CYP2D6", "type": "ADME"}, "[15]": {"assay": "Tmax in human at 150 mg, po BID administered on day 1 followed by 2-day wash out period after which dosing continued up to day 11 measured on day 11", "type": "ADME, organism-based", "details": "in vivo", "outline": "as §3"}, "[16]": {"test_system": "Homo sapiens", "assay": "Toxicity in human assessed as occurrence of flushing administered as single dose", "type": "organism-based", "details": "in vivo", "outline": "as §4"}, "[17]": {"test_system": "Rattus norvegicus", "assay": "Antidyslipedic activity in fasted Sprague-Dawley rat assessed as decrease in free fatty acid level at 0.1 to 30 mg/kg, po by NEFA C-free fatty acid assay", "type": "functional", "design": "scale not given: the % may be the effect or the level left", "details": "dose mg/kg 0.1-30", "outline": "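Male Sprague-Dawley rats fasted, compound by oral gavage, serial plasma sampling after dosing for free fatty acids over a time course; vehicle-dosed control group.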"}, "[18]": {"biological_target": "Cytochrome P450 2C9 (Homo sapiens, UniProt P11712)", "sequence (P11712 whole entry)": "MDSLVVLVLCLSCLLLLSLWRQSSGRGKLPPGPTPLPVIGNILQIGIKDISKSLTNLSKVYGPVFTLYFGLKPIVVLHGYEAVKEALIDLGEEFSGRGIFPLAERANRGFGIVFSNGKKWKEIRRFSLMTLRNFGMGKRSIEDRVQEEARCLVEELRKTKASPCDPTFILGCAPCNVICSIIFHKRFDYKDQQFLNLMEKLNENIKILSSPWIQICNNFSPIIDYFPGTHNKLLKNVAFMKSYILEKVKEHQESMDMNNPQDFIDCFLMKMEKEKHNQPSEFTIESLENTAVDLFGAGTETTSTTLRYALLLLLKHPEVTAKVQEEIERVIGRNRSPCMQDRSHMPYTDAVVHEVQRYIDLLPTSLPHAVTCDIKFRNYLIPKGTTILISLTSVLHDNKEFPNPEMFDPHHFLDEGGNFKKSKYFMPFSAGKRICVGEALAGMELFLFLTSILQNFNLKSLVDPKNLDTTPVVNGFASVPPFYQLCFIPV", "assay": "Activity at CYP2C9", "type": "ADME"}, "[19]": {"assay": "Volume of distribution in dog", "type": "ADME, organism-based, Canis lupus familiaris", "details": "in vivo"}, "[20]": {"assay": "Cmin in human at 175 mg, po QID administered on day 1 followed by 2-days wash out period after which dosing continued up to day 11 measured on day 4 at 6 hrs", "type": "ADME, organism-based", "details": "in vivo, read-out: Cmin", "outline": "as §1"}, "[21]": {"assay": "Volume of distribution in mouse", "type": "ADME, organism-based", "details": "in vivo"}, "[22]": {"assay": "Tmax in human at titreated po dose administered from day 1 to 4 followed by 200 mg, po QD administered up to day 11 measured on day 11", "type": "ADME, organism-based", "details": "in vivo", "outline": "as §3"}, "[23]": {"assay": "Terminal half life in rhesus monkey", "type": "ADME, organism-based, Macaca mulatta", "details": "in vivo, read-out: beta t1/2 (converted)"}, "[24]": {"test_system": "Homo sapiens", "assay": "Antidyslipidemic activity in human assessed as decrease in free fatty acid level 150 mg, po TID administered on day 1 followed by 2-days wash out period after which dosing continued up to day 11 measured on day 4 and 11", "type": "functional, organism-based", "outline": "as §5"}, "[25]": {"assay": "Tmax in human at 150 mg, po BID administered on day 1 followed by 2-day wash out period after which dosing continued up to day 11 measured on day 1", "type": "ADME, organism-based", "details": "in vivo", "outline": "as §3"}, "[26]": {"assay": "Cmin in human at 150 mg, po TID administered on day 1 followed by 2-days wash out period after which dosing continued up to day 11 measured on day 1 at 8 hrs", "type": "ADME, organism-based", "details": "in vivo, read-out: Cmin", "outline": "as §1"}, "[27]": {"assay": "AUC (0 to 6 hrs) in human at 175 mg, po QID administered on day 1 followed by 2-days wash out period after which dosing continued up to day 11 measured on day 4", "type": "ADME, organism-based", "design": "time < 6 hr, dose 175 mg, route oral", "details": "plasma", "outline": "as §2"}, "[28]": {"assay": "Cmax in human at 150 mg, po BID administered on day 1 followed by 2-day wash out period after which dosing continued up to day 11 measured on day 4", "type": "ADME, organism-based", "design": "dose 150 mg, route oral", "details": "in vivo", "outline": "as §1"}, "[29]": {"test_system": "Mus musculus", "assay": "Toxicity in C57/Bl6 mouse assessed as increase in cutaneous blood flow in ear at 100 mg/kg, ip after 5 mins relative to vehicle treated control by laser doppler flowmetry", "type": "organism-based", "design": "dose 100 mg/kg, route intraperitoneal", "details": "in vivo", "outline": "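Male C57/Bl6 mice (8–10 weeks, ~25 g) anesthetized with Nembutal ip (80 mg/10 mL/kg). Ear perfusion recorded by laser Doppler imaging: 3 min baseline, then vehicle (PBS, 40% HPBCD or 0.5% methylcellulose) or compound given ip at 5 mL/kg through a preinserted syringe, with readings for ~15 min. Expressed as % change of perfusion over baseline.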"}, "[30]": {"assay": "Cmin in human at 50 mg, po BID administered on day 1 followed by 2-day wash out period after which dosing continued up to day 11 measured on day 4 at 12 hrs", "type": "ADME, organism-based", "details": "in vivo, read-out: Cmin", "outline": "as §1"}, "[31]": {"test_system": "Homo sapiens", "assay": "Toxicity in dyslipedimc patient assessed as flushing at 150 mg administered TID during four week study", "type": "organism-based", "details": "in vivo"}}, "note": "Activity calls are given as the source filed them. The rule behind the calls is not given here."}
{"smiles": "O=C(O)c1n[nH]c2c1C[C@H]1C[C@@H]21", "values": [{"measurement": "Cmax", "setting": "[1]", "result": 49.8, "unit": "nM"}, {"measurement": "Cmax", "setting": "[2]", "result": 27.7, "unit": "nM"}, {"measurement": "Cmax", "setting": "[3]", "result": 33.1, "unit": "nM"}, {"measurement": "Tmax", "setting": "[4]", "result": 1.25, "unit": "h"}, {"measurement": "AUC at 12 h", "setting": "[5]", "result": 0.0803, "unit": "µM·h"}, {"measurement": "Activity", "setting": "[6]", "result": -10.3, "unit": "%"}, {"measurement": "Tmax", "setting": "[7]", "result": 1, "unit": "h"}, {"measurement": "Cmax", "setting": "[8]", "result": 32.5, "unit": "nM"}, {"measurement": "Activity", "setting": "[9]", "result": "Toxic"}, {"measurement": "Cmax", "setting": "[10]", "result": 56.3, "unit": "nM"}, {"measurement": "Activity", "setting": "[11]", "result": "Toxic"}, {"measurement": "Activity", "setting": "[12]", "result": "Active"}, {"measurement": "Cmax/dose", "setting": "[13]", "result": 3.5, "unit": "µM·kg/mg"}, {"measurement": "Activity", "setting": "[14]", "result": "Not Active"}, {"measurement": "Tmax", "setting": "[15]", "result": 1, "unit": "h"}, {"measurement": "Activity", "setting": "[16]", "result": "Dose-dependent effect"}, {"measurement": "Activity", "setting": "[17]", "result": 90, "unit": "%"}, {"measurement": "Activity", "setting": "[18]", "result": "Not Active"}, {"measurement": "Vd", "setting": "[19]", "result": 0.41, "unit": "L/kg"}, {"measurement": "concentration at 6 h", "setting": "[20]", "result": 2.92, "unit": "nM"}, {"measurement": "Vd", "setting": "[21]", "result": 0.75, "unit": "L/kg"}, {"measurement": "Tmax", "setting": "[22]", "result": 1.25, "unit": "h"}, {"measurement": "half-life", "setting": "[23]", "result": 1.1, "unit": "h"}, {"measurement": "Activity", "setting": "[24]", "result": "Active"}, {"measurement": "Tmax", "setting": "[25]", "result": 1.25, "unit": "h"}, {"measurement": "concentration at 8 h", "setting": "[26]", "result": 0.869, "unit": "nM"}, {"measurement": "AUC at 6 h", "setting": "[27]", "result": 0.113, "unit": "µM·h"}, {"measurement": "Cmax", "setting": "[28]", "result": 31.7, "unit": "nM"}, {"measurement": "Activity", "setting": "[29]", "result": 30, "unit": "%"}, {"measurement": "concentration at 12 h", "setting": "[30]", "result": 0.023, "unit": "nM"}, {"measurement": "Activity", "setting": "[31]", "result": "Non-toxic"}]}
